What all share (format): functional
Experiment [1] concerns Mus musculus. Kind of experiment: In vivo effect of Guanosines on murine NK cell activity at E:T ratio of 50:1. The gist of the method:
(§1)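 Mice dosed ip with 150 mg/kg in 2% aqueous sodium bicarbonate, split as 75 mg/kg b.i.d. for 1 day; controls got 2% sodium bicarbonate alone; groups of two. Spleens taken after 24 h; splenocytes tested ex vivo against 51Cr-labelled YAC-1 T-cell lymphoma targets in a 4 h 51Cr release assay, in triplicate, at two effector:target ratios.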

Experiment [2] has as its system Semliki Forest virus. Kind of experiment: Effect of compound on forest virus infection in mice, Mean survival time through 21 days at 100 mg/kg dose. Put shortly:
(§2)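 Female Swiss Webster mice, about 20 g, received test compound intraperitoneally in aqueous 2% sodium bicarbonate. The daily dose was split into two halves given 24 h and 18 h before lethal Semliki Forest virus inoculation. Placebo mice got 2% sodium bicarbonate alone (0.1 mL/injection). The read-outs were survivors per group and mean survival time with standard deviation.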

Experiment [3] concerns Semliki Forest virus. Kind of experiment: Effect of compound on forest virus infection in mice, Mean survival time through 21 days at 200 mg/kg dose. The gist of the method:
as §2

Experiment [4] relates to Semliki Forest virus. The experiment can be described thus: Effect of compound on forest virus infection in mice at the dose of 100 mg/kg; Tested over 12 mice. Put shortly: as §2
Experiment [5] has as its system Semliki Forest virus. The experiment can be described thus: Effect of compound on forest virus infection in mice at the dose of 200 mg/kg; Tested over 12 mice. The gist of the method: as §2
Experiment [6] deals with Mus musculus. Kind of experiment: In vivo effect of Guanosines on murine NK cell activity at E:T ratio of 100:1. The gist of the method: as §1
In experiment [7] the test system is Semliki Forest virus. Kind of experiment: Effect of compound on forest virus infection in mice at the dose of 100 mg/kg; tested over 12 mice. Put shortly: as §2
The subject of experiment [8] is Semliki Forest virus. The experiment can be described thus: Effect of compound on forest virus infection in mice at the dose of 200 mg/kg; tested over 11 mice. Put shortly:
as §2

The subject of experiment [9] is Mus musculus. The experiment can be described thus: In vivo effect of Guanosines on murin NK cell activity at E:T ratio of 100:1. The gist of the method:
as §1

In experiment [10] the test system is Semliki Forest virus. Kind of experiment: Effect of compound on forest virus infection in mice at the dose of 200 mg/kg; tested over 12 mice. The gist of the method:
as §2

Molecules are shown by their SMILES.

On to `Nc1nc2c(c(N)nn2C2O[C@H](CO)[C@@H](O)[C@H]2O)c(=O)[nH]1` (stereo partly drawn), for which the Cytotoxicity in the experiment on Mus musculus [1] is listed as 16.8%; with Mus musculus [6] it was 25%. Besides, the Mean survival time is 6.2 days in the experiment on Semliki Forest virus [2] and 6.8 days in the experiment with Semliki Forest virus [3]. Also, the results for the Survivors / total in the experiment with Semliki Forest virus [4] and in the experiment on Semliki Forest virus [5] were 1 and 3, respectively.
`Nc1nc(=O)c2sc(=O)n([C@@H]3O[C@H](CO)[C@@H](O)[C@H]3O)c2[nH]1` [ISATORIBINE]: the Mean survival time is 11.5 days in the experiment on Semliki Forest virus [2] and >21 days in the experiment with Semliki Forest virus [3]. Besides, the Survivors / total with Semliki Forest virus [4] turned out to be 10; with Semliki Forest virus [5], 12.
For `Cc1nn(C2O[C@H](CO)[C@@H](O)[C@H]2O)c2nc(N)[nH]c(=O)c12` (stereo partly drawn), the Cytotoxicity stood at 17% in the experiment on Mus musculus [1] and 29.7% with Mus musculus [6]. The Mean survival time was 8 days in the experiment with Semliki Forest virus [2] and 6.4 days with Semliki Forest virus [3]. In addition, the values for the Survivors / total with Semliki Forest virus [7] and in the experiment on Semliki Forest virus [8] were 8 and 6, respectively.
As to `Nc1nc2c(c(Br)nn2C2O[C@H](CO)[C@@H](O)[C@H]2O)c(=O)[nH]1` (stereo partly drawn), the Cytotoxicity in the experiment on Mus musculus [1] is listed as 24.4%; in the experiment with Mus musculus [9], 33.2%. In addition, the Mean survival time with Semliki Forest virus [2] and in the experiment on Semliki Forest virus [3] was 9 days each time. In addition, the Survivors / total in the experiment on Semliki Forest virus [4] and with Semliki Forest virus [5] was 11 throughout.
Turning to `COc1nn(C2O[C@H](CO)[C@@H](O)[C@H]2O)c2nc(N)[nH]c(=O)c12` (stereo partly drawn), the Mean survival time came out at 7.8 days in the experiment on Semliki Forest virus [2] and 8.6 days in the experiment with Semliki Forest virus [3]. Besides, the Survivors / total in the experiment with Semliki Forest virus [4] and in the experiment with Semliki Forest virus [10] was 2 throughout.
In the case of `Nc1nc2c(c(C(=O)O)nn2C2O[C@H](CO)[C@@H](O)[C@H]2O)c(=O)[nH]1` (stereo partly drawn), the Mean survival time came out at 6 days in the experiment on Semliki Forest virus [2] and 6.3 days in the experiment on Semliki Forest virus [3]. The Survivors / total amounted to 1 in the experiment with Semliki Forest virus [7] and 3 in the experiment on Semliki Forest virus [10].
On to `Nc1nc2c(cnn2C2O[C@H](CO)[C@@H](O)[C@H]2O)c(=O)[nH]1` (stereo partly drawn), for which the Cytotoxicity with Mus musculus [1] amounted to 26.9%; in the experiment on Mus musculus [6] it was 41.1%. Besides, the figures for the Mean survival time in the experiment with Semliki Forest virus [2] and with Semliki Forest virus [3] were 9 days and > 21 days, respectively. Moreover, the Survivors / total with Semliki Forest virus [4] is recorded as 9; with Semliki Forest virus [5], 12.
`N=c1[nH]c(=O)c2c(-c3ccccc3)nn(C3O[C@H](CO)[C@@H](O)[C@H]3O)c2[nH]1` (stereo partly drawn): the Mean survival time in the experiment on Semliki Forest virus [2] was found to be 6 days; with Semliki Forest virus [3] it was 7.2 days. In addition, the Survivors / total was 1 with Semliki Forest virus [7] and 0 with Semliki Forest virus [10].
On to `Nc1nc2c(c(=O)[nH]1)c(=O)[nH]n2C1O[C@H](CO)[C@@H](O)[C@H]1O` (stereo partly drawn), for which the Mean survival time with Semliki Forest virus [2] stood at 7 days; in the experiment with Semliki Forest virus [3], 6.9 days. The molecule further returned a Survivors / total in the experiment with Semliki Forest virus [10] of 0%.

(Values after ChEMBL document CHEMBL1124872, “Guanosine analogues. Synthesis of nucleosides of certain 3-substituted 6-aminopyrazolo[3,4-d]pyrimidin-4(5H)-ones as potential immunotherapeutic agents” (1990).)
